Test results reported in ChEMBL document CHEMBL1629439, “High-throughput identification of antibacterials against methicillin-resistant Staphylococcus aureus (MRSA) and the transglycosylase” (Bioorg Med Chem, 2010).
Converted amounts (≈) assume the structure as drawn.

How the values were obtained:
[1] = tested on: Mycolicibacterium smegmatis; assay: Antimicrobial activity against Mycobacterium smegmatis BCRC 11565 after 18 to 24 hrs by alamar blue assay; type: functional; conditions: Mycolicibacterium smegmatis, BCRC 11565; read-out: MIC
Procedure, shortened: (§1)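 Broth microdilution per NCCLS in Mueller-Hinton broth, 8-point twofold dilutions, 384-well format. Exponential-phase cells at 5 × 10^5 cells/ml incubated with compound 18–24 h at 37 °C, then 20% Alamar blue added and fluorescence read. MIC90 taken as the lowest concentration preventing at least 90% bacterial growth.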

[2] = tested on: Stenotrophomonas maltophilia; assay: Antimicrobial activity against Stenotrophomonas maltophilia ATCC 13637 after 18 to 24 hrs by alamar blue assay; type: functional; conditions: Stenotrophomonas maltophilia, ATCC 13637; read-out: MIC; procedure, shortened: as §1
Bacillus subtilis = assay: Antimicrobial activity against Bacillus subtilis ATCC 23857 after 18 to 24 hrs by alamar blue assay; type: functional; procedure, shortened: as §1
Acinetobacter baumannii = assay: Antimicrobial activity against Acinetobacter baumannii ATCC 49139 after 18 to 24 hrs by alamar blue assay; type: functional; conditions: Acinetobacter baumannii, ATCC 49139; read-out: MIC; procedure, shortened: as §1
Staphylococcus aureus [3] = assay: Antimicrobial activity against methicillin-resistant Staphylococcus aureus ATCC 33592 after 18 to 24 hrs by alamar blue assay; type: functional; conditions: Staphylococcus aureus, ATCC 33592; read-out: MIC
Procedure, shortened: (§2)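 Broth microdilution per NCCLS standard, Mueller-Hinton broth, 8-point twofold dilutions; exponentially growing cells at 5 10^5 cells/ml with compound, 18–24 h at 37 C; 20% Alamar blue added, fluorescence read; MIC90 taken as lowest concentration preventing at least 90% growth.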

Staphylococcus aureus [4] = assay: Antimicrobial activity against oxacillin- and methicillin-resistant Staphylococcus aureus isolate Sa-OXA-R2 after 18 to 24 hrs by alamar blue assay; type: functional; procedure, shortened: as §2
Staphylococcus aureus [5] = assay: Antimicrobial activity against Staphylococcus aureus ATCC 29213 after 18 to 24 hrs by alamar blue assay
Serratia marcescens = assay: Antimicrobial activity against Serratia marcescens ATCC 14756 after 18 to 24 hrs by alamar blue assay; type: functional; conditions: Serratia marcescens, ATCC 14756; read-out: MIC; procedure, shortened: as §1
Staphylococcus aureus [6] = assay: Antimicrobial activity against methicillin-resistant Staphylococcus aureus isolate NTUH4722 after 18 to 24 hrs by alamar blue assay; type: functional; procedure, shortened: as §2
Pseudomonas aeruginosa = assay: Antimicrobial activity against Pseudomonas aeruginosa ATCC 25619 after 18 to 24 hrs by alamar blue assay; type: functional; conditions: Pseudomonas aeruginosa, ATCC 25619; read-out: MIC; procedure, shortened: as §1
[7] = Displacement of fluorescein-labeled moenomycin from transglycosylase at 100 uM after 30 mins by fluorescence anisotropy binding assay
[8] = Inhibition of transglycosylase assessed as inhibition of NBD- labelled lipid II polymerization at 100 uM
Procedure, shortened: (§3)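 100 µM NBD-labelled lipid II incubated 30 min with full-length PBP (EC, SA or Mtb) and 10 ng/µl N-acetylmuramidase in 50 mM Tris-HCl pH 8.0, 10 mM MgCl2, 0.1% Triton X-100, 10% DMSO, 15% MeOH. Supernatant run on anion-exchange HPLC with 20 mM–0.5 M ammonium acetate gradient. Inhibition calculated from substrate peak-area percentage. IC50 determined. S. aureus strains share one SA enzyme.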

Escherichia coli = assay: Antimicrobial activity against Escherichia coli ATCC […] after 18 to 24 hrs by alamar blue assay; type: functional; conditions: Escherichia coli; read-out: MIC; procedure, shortened: as §1
[9] = Inhibition of transglycosylase assessed as inhibition of NBD- labelled lipid II polymerization; procedure, shortened: as §3

inhibition [7]	inhibition [8]	SMILES	MIC [1]	MIC [2]	MIC (Bacillus subtilis)	MIC (Acinetobacter baumannii)	MIC (Staphylococcus aureus [3])	MIC (Staphylococcus aureus [4])	MIC (Staphylococcus aureus [5])	MIC (Serratia marcescens)	MIC (Staphylococcus aureus [6])	MIC (Pseudomonas aeruginosa)	MIC (Escherichia coli)	IC90 [9]
93%	0%	CCn1cc(C(=O)O)c(=O)c2cc(F)c(N3CCN(C(=O)c4cccc(C)c4)CC3)cc21	–	–	–	–	–	–	–	–	–	–	–	–
97%	0%	C(=C\c1nc([P+](c2ccccc2)(c2ccccc2)c2ccccc2)c(N2CCCCCC2)o1)/c1ccccc1	–	–	–	–	–	–	–	–	–	–	–	–
–	–	O=C(Nc1ccc(Oc2ccc(Cl)cc2)c(Cl)c1)c1cc(Br)cc(Br)c1O	0.5 µg/mL (≈ 0.94 µM)	16 µg/mL (≈ 30.1 µM)	< 0.03 µg/mL	16 µg/mL (≈ 30.1 µM)	0.25 µg/mL (≈ 0.47 µM)	0.5 µg/mL (≈ 0.94 µM)	0.5 µg/mL (≈ 0.94 µM)	16 µg/mL (≈ 30.1 µM)	0.25 µg/mL (≈ 0.47 µM)	16 µg/mL (≈ 30.1 µM)	8 µg/mL (≈ 15 µM)	100 µM
–	–	O=C(Nc1ccc(Oc2ccc(Cl)c3cccnc23)c(Br)c1)c1cc(Br)cc(Br)c1O	0.5 µg/mL (≈ 0.797 µM)	16 µg/mL (≈ 25.5 µM)	< 0.03 µg/mL	16 µg/mL (≈ 25.5 µM)	16 µg/mL (≈ 25.5 µM)	≤ 0.03 µg/mL	32 µg/mL (≈ 51 µM)	16 µg/mL (≈ 25.5 µM)	≤ 0.03 µg/mL	16 µg/mL (≈ 25.5 µM)	8 µg/mL (≈ 12.7 µM)	50 µM
–	–	O=C(c1ccc(Cl)cc1)c1cc(NC(=O)c2cc(I)cc(I)c2O)ccc1Cl	0.5 µg/mL (≈ 0.784 µM)	16 µg/mL (≈ 25.1 µM)	< 0.03 µg/mL	16 µg/mL (≈ 25.1 µM)	4 µg/mL (≈ 6.27 µM)	≤ 0.03 µg/mL	≤ 2 µg/mL	16 µg/mL (≈ 25.1 µM)	≤ 0.03 µg/mL	16 µg/mL (≈ 25.1 µM)	8 µg/mL (≈ 12.5 µM)	100 µM
–	–	O=C(Nc1ccc(Oc2ccc(Br)c3ccccc23)c(Cl)c1)c1cc(Br)cc(Br)c1O	0.5 µg/mL (≈ 0.798 µM)	16 µg/mL (≈ 25.5 µM)	< 0.03 µg/mL	16 µg/mL (≈ 25.5 µM)	≤ 2 µg/mL	≤ 0.03 µg/mL	4 µg/mL (≈ 6.38 µM)	16 µg/mL (≈ 25.5 µM)	≤ 0.03 µg/mL	16 µg/mL (≈ 25.5 µM)	8 µg/mL (≈ 12.8 µM)	100 µM
90%	0%	O=C(Nc1ccc(C(F)(F)F)cc1)N1CCN(c2nc(CCc3ccccc3)nc3sc4c(c23)CCCC4)CC1	–	–	–	–	–	–	–	–	–	–	–	–
90%	0%	Cc1ccc(Nc2nc3nonc3nc2Nc2cccc(C(F)(F)F)c2)cc1Cl	–	–	–	–	–	–	–	–	–	–	–	–
–	–	O=C(Nc1ccc(Sc2nc3ccccc3s2)c(Cl)c1)c1cc(Cl)cc(Cl)c1O	0.5 µg/mL (≈ 1.04 µM)	16 µg/mL (≈ 33.2 µM)	< 0.03 µg/mL	16 µg/mL (≈ 33.2 µM)	4 µg/mL (≈ 8.3 µM)	≤ 0.03 µg/mL	8 µg/mL (≈ 16.6 µM)	16 µg/mL (≈ 33.2 µM)	≤ 0.03 µg/mL	16 µg/mL (≈ 33.2 µM)	8 µg/mL (≈ 16.6 µM)	> 100 µM
96%	0%	Cc1ccc(-c2cc(C(=O)Oc3cccc(C)c3)no2)cc1	–	–	–	–	–	–	–	–	–	–	–	–
–	–	O=C(Nc1ccc(S(=O)(=O)c2nc3ccccc3s2)c(Cl)c1)c1cc(Cl)cc(Cl)c1O	0.5 µg/mL (≈ 0.973 µM)	16 µg/mL (≈ 31.1 µM)	< 0.03 µg/mL	16 µg/mL (≈ 31.1 µM)	4 µg/mL (≈ 7.78 µM)	≤ 0.03 µg/mL	8 µg/mL (≈ 15.6 µM)	16 µg/mL (≈ 31.1 µM)	≤ 0.03 µg/mL	16 µg/mL (≈ 31.1 µM)	8 µg/mL (≈ 15.6 µM)	100 µM
–	–	O=C(Nc1ccc(Oc2ccc(Cl)c3cccnc23)c(Cl)c1)c1cc(Br)cc(Br)c1O	0.5 µg/mL (≈ 0.858 µM)	16 µg/mL (≈ 27.4 µM)	< 0.03 µg/mL	16 µg/mL (≈ 27.4 µM)	32 µg/mL (≈ 54.9 µM)	≤ 0.03 µg/mL	16 µg/mL (≈ 27.4 µM)	16 µg/mL (≈ 27.4 µM)	≤ 0.03 µg/mL	16 µg/mL (≈ 27.4 µM)	8 µg/mL (≈ 13.7 µM)	100 µM
–	–	O=C(Nc1cc(Cl)ccc1Oc1ccc(Cl)c2ccccc12)c1cc(I)cc(I)c1O	0.5 µg/mL (≈ 0.74 µM)	16 µg/mL (≈ 23.7 µM)	< 0.03 µg/mL	16 µg/mL (≈ 23.7 µM)	≤ 2 µg/mL	≤ 0.03 µg/mL	4 µg/mL (≈ 5.92 µM)	16 µg/mL (≈ 23.7 µM)	≤ 0.03 µg/mL	16 µg/mL (≈ 23.7 µM)	8 µg/mL (≈ 11.8 µM)	50 µM
–	–	Cc1ccc(C(C)C)c(Oc2ccccc2NC(=O)c2cc(Br)cc(Br)c2O)c1	0.5 µg/mL (≈ 0.963 µM)	16 µg/mL (≈ 30.8 µM)	< 0.03 µg/mL	16 µg/mL (≈ 30.8 µM)	4 µg/mL (≈ 7.7 µM)	≤ 0.03 µg/mL	1 µg/mL (≈ 1.93 µM)	16 µg/mL (≈ 30.8 µM)	≤ 0.03 µg/mL	16 µg/mL (≈ 30.8 µM)	8 µg/mL (≈ 15.4 µM)	50 µM
95%	0%	Cc1ccc(OC(=O)c2cc(-c3ccc(C)c(C)c3)on2)c(C)c1	–	–	–	–	–	–	–	–	–	–	–	–
–	–	O=C(Nc1ccc(Sc2nc3ccccc3s2)c(Cl)c1)c1cc(Br)cc(Br)c1O	0.5 µg/mL (≈ 0.876 µM)	16 µg/mL (≈ 28 µM)	< 0.03 µg/mL	16 µg/mL (≈ 28 µM)	≤ 2 µg/mL	≤ 0.03 µg/mL	4 µg/mL (≈ 7.01 µM)	16 µg/mL (≈ 28 µM)	≤ 0.03 µg/mL	16 µg/mL (≈ 28 µM)	8 µg/mL (≈ 14 µM)	100 µM
–	–	O=C(Nc1ccc(Oc2cc3ccccc3cc2Cl)c(Cl)c1)c1cc(Cl)cc(I)c1O	0.5 µg/mL (≈ 0.855 µM)	16 µg/mL (≈ 27.4 µM)	< 0.03 µg/mL	16 µg/mL (≈ 27.4 µM)	≤ 2 µg/mL	≤ 0.03 µg/mL	4 µg/mL (≈ 6.84 µM)	16 µg/mL (≈ 27.4 µM)	≤ 0.03 µg/mL	16 µg/mL (≈ 27.4 µM)	8 µg/mL (≈ 13.7 µM)	> 100 µM
–	–	O=C(Nc1cc(Cl)ccc1Oc1cccc2c(Br)cccc12)c1cc(Cl)cc(Br)c1O	0.5 µg/mL (≈ 0.859 µM)	16 µg/mL (≈ 27.5 µM)	< 0.03 µg/mL	16 µg/mL (≈ 27.5 µM)	≤ 2 µg/mL	≤ 0.03 µg/mL	4 µg/mL (≈ 6.87 µM)	16 µg/mL (≈ 27.5 µM)	≤ 0.03 µg/mL	16 µg/mL (≈ 27.5 µM)	8 µg/mL (≈ 13.7 µM)	100 µM
–	–	Cc1ccc(C(C)C)cc1Oc1ccc(Cl)cc1NC(=O)c1cc(Cl)cc(Br)c1O	0.5 µg/mL (≈ 0.982 µM)	16 µg/mL (≈ 31.4 µM)	< 0.03 µg/mL	16 µg/mL (≈ 31.4 µM)	0.5 µg/mL (≈ 0.982 µM)	≤ 0.03 µg/mL	1 µg/mL (≈ 1.96 µM)	16 µg/mL (≈ 31.4 µM)	≤ 0.03 µg/mL	16 µg/mL (≈ 31.4 µM)	8 µg/mL (≈ 15.7 µM)	50 µM
–	–	O=C(Nc1ccc(Oc2cc3ccccc3cc2Cl)c(Cl)c1)c1cc(Br)cc(Br)c1O	0.5 µg/mL (≈ 0.859 µM)	16 µg/mL (≈ 27.5 µM)	< 0.03 µg/mL	16 µg/mL (≈ 27.5 µM)	4 µg/mL (≈ 6.87 µM)	≤ 0.03 µg/mL	4 µg/mL (≈ 6.87 µM)	16 µg/mL (≈ 27.5 µM)	≤ 0.03 µg/mL	16 µg/mL (≈ 27.5 µM)	8 µg/mL (≈ 13.7 µM)	100 µM
–	–	O=C(Nc1ccc(Oc2ccc3ccccc3c2Cl)c(Cl)c1)c1cc(Br)cc(Br)c1O	0.5 µg/mL (≈ 0.859 µM)	16 µg/mL (≈ 27.5 µM)	< 0.03 µg/mL	16 µg/mL (≈ 27.5 µM)	≤ 2 µg/mL	≤ 0.03 µg/mL	≤ 2 µg/mL	16 µg/mL (≈ 27.5 µM)	≤ 0.03 µg/mL	16 µg/mL (≈ 27.5 µM)	8 µg/mL (≈ 13.7 µM)	100 µM

SMILES	inhibition [7]	inhibition [8]	MIC [1]	MIC [2]	MIC (Bacillus subtilis)	MIC (Acinetobacter baumannii)	MIC (Staphylococcus aureus [3])	MIC (Staphylococcus aureus [4])	MIC (Staphylococcus aureus [5])	MIC (Serratia marcescens)	MIC (Staphylococcus aureus [6])	MIC (Pseudomonas aeruginosa)	MIC (Escherichia coli)	IC90 [9]
CN1C(=O)c2ccccc2Sc2ccc(NC(=O)c3ccc([N+](=O)[O-])o3)cc21	91%	0%	0.5 µg/mL (≈ 1.26 µM)	32 µg/mL (≈ 80.9 µM)	0.06 µg/mL (≈ 0.152 µM)	12 µg/mL (≈ 30.3 µM)	1 µg/mL (≈ 2.53 µM)	2 µg/mL (≈ 5.06 µM)	2 µg/mL (≈ 5.06 µM)	32 µg/mL (≈ 80.9 µM)	0.5 µg/mL (≈ 1.26 µM)	128 µg/mL (≈ 324 µM)	256 µg/mL (≈ 647 µM)	–
COc1cccc(-c2coc3c(C)c4oc(=O)c(CCC(=O)O)c(C)c4cc23)c1	90%	0%	1 µg/mL (≈ 2.55 µM)	> 256 µg/mL	> 64 µg/mL	> 256 µg/mL	2.5 µg/mL (≈ 6.37 µM)	2.5 µg/mL (≈ 6.37 µM)	2.5 µg/mL (≈ 6.37 µM)	> 256 µg/mL	2.5 µg/mL (≈ 6.37 µM)	> 256 µg/mL	> 256 µg/mL	–
